Many of the other results were omitted from the sample, so hits are more common in it than they were.
A1 apoptosis 2 = blocks A1, raising caspase activity. 24,000 tested, under 10 active. caspase activation, % (no concentration beside the values). MEF A1-2A-BIM cells, caspase-Glo luminescence, 3 h; percent of clofoctol response, DMSO zero; in the data active = caspase activation above about 5.9%
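Test system – A1-2A-BIM-expressing MEF cells · Input – 2500 cells/well · Medium – RPMI-1640 growth medium with 10% FBS · Compound dosing – 50 nL pinned compound · Timing – 3 h compound exposure at 37 °C · Technique – Caspase-Glo luminescence (DEVD substrate) · Evaluation – Caspase-3/7 activity from luminescence increase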
INS-1E rescue = preserves ATP levels in cytokine-treated INS-1E cells; 0.1% of 20,000 active; INS-1E cytokine-induced death, ATP luminescence, 48 h; normalised: neutral wells 0, positive control 100; protection from cytokine-induced ATP loss, % at 10 µM; AID 488910;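 active = mean replicate protection from cytokine-induced ATP loss at least 50% and at least 75% of replicates each reaching 50%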
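Test system: INS-1E rat cells | Quantity: 8000 cells per well | Medium: Phenol-red-free RPMI with 5% fetal bovine serum | Reagent: Cytokine cocktail of IFN-γ, TNF-α and IL-1β | Doses: One compound concentration, pin transfer | Timing: 48 h co-treatment, 10 min post-lysis read | Technique: Luminescent ATP assay (CellTiter-Glo)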
T cruzi HTS = inhibitors of intracellular Trypanosoma cruzi. intracellular Trypanosoma cruzi in host cells, plate reader. activity score (inhibition), % at 5.01 µM. 4.9% of 22,000 active. AID 651903; in the data active = activity score above about 55%;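 also: parasites and compound incubated about four days before reading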
Numbers stand for hits; – = inactive; · = no result given.

SMILES	A1 apoptosis 2	INS-1E rescue	T cruzi HTS
CC(C)NC(=O)Nc1cccc2c1O[C@H](CN(C)Cc1ccc(Oc3ccccc3)cc1)[C@H](C)CN([C@@H](C)CO)C2=O	–	–	–
C[C@@H]1CN([C@@H](C)CO)C(=O)Cc2cc(NC(=O)Nc3ccc(C(F)(F)F)cc3)ccc2O[C@H]1CN(C)Cc1ccc(Cl)c(Cl)c1	–	·	·
C[C@H](CO)N1C[C@H](C)[C@@H](CN(C)Cc2ccc(-c3ccccc3)cc2)Oc2ccc(NC(=O)NC3CCCCC3)cc2CC1=O	–	·	·
C[C@H]1CN([C@@H](C)CO)C(=O)c2cc(N(C)C)ccc2O[C@H]1CN(C)Cc1ccc(-c2ccccc2)cc1	·	–	–
O=C(NCc1ccccc1)C1=C[C@@H](c2cccs2)C[C@@H](OCc2ccc(CO)cc2)O1	–	·	·
COc1ccc2[nH]c(=O)[nH]c(=O)c2c1	–	·	·
C[C@@H]1CCCCO[C@H](CN(C)C(=O)Nc2ccc(C(F)(F)F)cc2)[C@@H](C)CN([C@H](C)CO)C(=O)c2cc(NC(=O)Nc3ccc(F)cc3)ccc2O1	–	–	65
COc1ccc(CN(C)C[C@@H]2Oc3ccc(NC(=O)Nc4cccc5ccccc45)cc3CC(=O)N([C@H](C)CO)C[C@H]2C)cc1	–	–	65
C=CCNC(=O)[C@H]1[C@@H]2C(=O)O[C@@H](c3ccccc3)[C@@H](c3ccccc3)N2[C@@H](c2ccc(O)cc2)[C@]12C(=O)N(C(=O)OCCOC)c1ccc(C#CC3=CCCCC3)cc12	–	·	·
C[C@@H]1CN([C@H](C)CO)C(=O)Cc2cc(NS(=O)(=O)c3ccc(F)cc3)ccc2O[C@@H]1CN(C)Cc1ccc(Oc2ccccc2)cc1	–	–	69
CC1(C)COC(CCC/C=N/NC(=O)c2ccc(C(=O)NO)cc2)OC1	–	–	–
C[C@H](CO)N1C[C@H](C)[C@@H](CN(C)S(=O)(=O)c2ccc(Oc3ccccc3)cc2)OCc2cnnn2CCCC1=O	–	·	73
C[C@@H]1CN([C@H](C)CO)C(=O)c2cccc(NC(=O)c3ccncc3)c2O[C@H]1CN(C)Cc1ccccc1	·	–	80
O=C(CCCCCCC(=O)Nc1ccccc1O)N/N=C/c1ccc(OCc2ccccc2)cc1O	–	–	77.5
NC(=O)NCC#Cc1ccc2c(c1)[C@]1(C(=O)N2)[C@H](C(=O)N2CCCCCCC2)[C@H]2C(=O)O[C@H](c3ccccc3)[C@H](c3ccccc3)N2[C@@H]1c1ccccc1OCCO	–	·	·
C[C@@H]1CCCCO[C@@H](CN(C)C(=O)Nc2ccc(C(F)(F)F)cc2)[C@@H](C)CN([C@H](C)CO)C(=O)c2cc(NC(=O)Nc3ccc(F)cc3)ccc2O1	–	–	71
CN(C)CCCOc1ccc(/C=N/NC(=O)CCCCCCC(=O)NO)cc1	–	·	·
C[C@H](CO)N1C[C@H](C)[C@@H](CN(C)Cc2ccc(-c3ccccc3)cc2)Oc2ccc(NC(=O)Nc3ccc(C(F)(F)F)cc3)cc2CC1=O	–	·	·
COC(=O)CCCCCCC(=O)N/N=C/c1cc(Br)cc(OC)c1O	–	–	–
C[C@H](CO)N1C[C@H](C)[C@H](CN(C)Cc2ccc3c(c2)OCO3)Oc2c(NC(=O)Nc3ccc(F)cc3)cccc2C1=O	·	–	–
C[C@@H]1CN([C@H](C)CO)C(=O)c2cccc(NC(=O)c3ccncc3)c2O[C@H]1CN(C)CC1CCCCC1	–	–	84
C[C@H](CO)N1C[C@H](C)[C@@H](CN(C)CC2CC2)Oc2ccc(NS(C)(=O)=O)cc2CC1=O	–	·	·
C[C@H]1CCCCO[C@H](CN(C)C(=O)Nc2ccccc2)[C@@H](C)CN([C@@H](C)CO)C(=O)c2cc(NC(=O)Nc3ccc(C(F)(F)F)cc3)ccc2O1	–	·	·
C[C@H](CO)N1C[C@H](C)[C@H](CN(C)S(=O)(=O)c2ccccc2)Oc2ncc(C#Cc3ccc(F)cc3)cc2C1=O	–	·	–
C[C@H](CO)N1C[C@H](C)[C@H](CN(C)S(=O)(=O)c2ccc(F)cc2)Oc2ncc(C#Cc3cccc(F)c3)cc2C1=O	–	·	64.8
SMILES	A1 apoptosis 2	INS-1E rescue	T cruzi HTS
C[C@@H]1CN([C@H](C)CO)C(=O)c2cccc(NC(=O)Nc3cccc4ccccc34)c2O[C@@H]1CN(C)C(=O)Nc1ccc(C(F)(F)F)cc1	–	–	65
C[C@@H]1CN([C@H](C)CO)C(=O)c2cccc(NC(=O)Nc3ccc4c(c3)OCO4)c2O[C@H]1CN(C)Cc1ccc(C(F)(F)F)cc1	–	–	–
C[C@H](CO)N1C[C@H](C)[C@H](CN(C)S(C)(=O)=O)Oc2ncc(C#Cc3ccc(C(F)(F)F)cc3)cc2C1=O	–	·	–
C[C@@H]1CN([C@H](C)CO)C(=O)c2cccc(NC(=O)c3ccncc3)c2O[C@H]1CN(C)CC1CC1	–	–	56
C[C@H](CO)N1C[C@H](C)[C@H](CN(C)Cc2ccc(C(F)(F)F)cc2)Oc2ccc(NC(=O)c3ccncc3)cc2CC1=O	–	–	–
C[C@@H]1CN([C@@H](C)CO)C(=O)Cc2cc(NC(=O)Nc3cccc4ccccc34)ccc2O[C@H]1CN(C)CC1CC1	–	·	·
C[C@@H]1CN([C@@H](C)CO)C(=O)c2cccc(NC(=O)Nc3ccc(C(F)(F)F)cc3)c2O[C@@H]1CN(C)C(=O)Nc1ccc(C(F)(F)F)cc1	·	–	88
C[C@H]1CN([C@@H](C)CO)C(=O)c2cc(NS(=O)(=O)c3ccc(F)cc3)ccc2O[C@@H]1CN(C)Cc1ccc(Oc2ccccc2)cc1	·	–	69
C[C@@H]1CN([C@@H](C)CO)C(=O)c2cc(NC(=O)NC3CCCCC3)ccc2O[C@@H](C)CCCCO[C@@H]1CN(C)S(=O)(=O)c1ccc(F)cc1	–	·	·
CN(CCO)c1ccc(/C=N/NC(=O)c2ccccc2O)cc1	–	–	–
C[C@H](CO)N1C[C@H](C)[C@H](CN(C)S(=O)(=O)c2cccs2)Oc2ncc(C#Cc3ccccc3)cc2C1=O	–	·	73.0
C[C@H](CO)N1C[C@H](C)[C@H](CN(C)Cc2ccc(-c3ccccc3)cc2)Oc2c(NC(=O)c3ccncc3)cccc2C1=O	–	–	67.8
C[C@H](CO)N1C[C@H](C)[C@H](CN(C)C(=O)Nc2ccc3c(c2)OCO3)Oc2c(NC(=O)Nc3ccc(C(F)(F)F)cc3)cccc2C1=O	–	–	63
C[C@@H]1CN([C@@H](C)CO)C(=O)Cc2cc(NS(=O)(=O)c3ccc(Cl)cc3)ccc2O[C@H]1CN(C)Cc1ccc(Oc2ccccc2)cc1	–	·	·
C[C@@H]1CN([C@@H](C)CO)C(=O)c2cc(NC(=O)Nc3ccc(C(F)(F)F)cc3)ccc2O[C@H]1CN(C)C(=O)Nc1ccc(C(F)(F)F)cc1	–	–	74
COc1ccc(S(=O)(=O)Nc2ccc3c(c2)C(=O)N([C@H](C)CO)C[C@@H](C)[C@@H](CN(C)S(C)(=O)=O)OCCCC[C@@H](C)O3)cc1	–	·	·
C[C@@H]1CN([C@H](C)CO)C(=O)c2cccc(NC(=O)c3ccncc3)c2O[C@@H]1CN(C)Cc1ccc(C(=O)O)cc1	–	–	–
C[C@H](CO)N1C[C@H](C)[C@H](CN(C)S(=O)(=O)c2cccc(F)c2)Oc2ncc(C#Cc3ccc(F)cc3)cc2C1=O	·	–	63.6
C[C@@H]1CCCCO[C@H](CN(C)Cc2ccc(Cl)c(Cl)c2)[C@@H](C)CN([C@@H](C)CO)C(=O)c2cc(NS(=O)(=O)c3ccc(F)cc3)ccc2O1	–	·	·
COC(=O)CCCCCCC(=O)N/N=C/c1ccc(F)c(Oc2ccccc2)c1	–	–	–
C[C@H](CO)N1C[C@H](C)[C@@H](CN(C)Cc2ccc(Oc3ccccc3)cc2)OCc2cnnn2CCCC1=O	–	·	82.9
O=C(CCCCCCC(=O)Nc1ccccc1O)N/N=C/c1ccc(-c2ccccc2)cc1	–	–	–
C[C@H](CO)N1C[C@H](C)[C@H](CN(C)Cc2ccc(C(=O)Nc3ccccc3N)cc2)Oc2c(NS(=O)(=O)c3ccc(F)cc3)cccc2C1=O	–	–	–
O=C(CCCCCCC(=O)Nc1ccccc1O)N/N=C/c1ccc(OCCO)cc1	–	–	–
